According to the EternaBench riboswitch data:

Test system: MS2 coat protein
Test: apparent Kd, MS2 coat protein; higher = weaker binding; RNA-MaP array; FMN 200 µM where present
Outline: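 Apparent Kd: the median of filtered binding-curve fits from single clusters. Designs were transcribed on Illumina sequencing-chip clusters by stalled E. coli RNA polymerase and titrated with SNAP-549-labelled MS2 coat protein from 0.7 or 1.5 nM, doubling to 3 µM, in 100 mM Tris-HCl pH 7.5, 80 mM KCl, 4 mM MgCl2, BSA, DTT, yeast tRNA and Tween-20. Each series ran without and then with constant ligand, and green signal was normalised to red-channel RNA signal and control-cluster median Fmax.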

[1] = designed as: OFF switch for flavin mononucleotide, no ligand
[2] = ligand present: flavin mononucleotide, designed as: OFF switch for flavin mononucleotide
[3] = designed as: ON switch for flavin mononucleotide, no ligand
[4] = ligand present: flavin mononucleotide, designed as: ON switch for flavin mononucleotide

Sequence | apparent Kd [1] [nM] | apparent Kd [2] [nM] | apparent Kd [3] [nM] | apparent Kd [4] [nM]
GCGAGUAAAGCAGGAUAUCUAAUAUCACGGAAACAUGAGGAUCACCCAUGUAGAGAAGGGCUAAGUCAUACAAUUCGAACUCGC | 14.1 | 10.5 | – | –
GACUUGCUGUCAGGAUAUAACCGUCCUACACGGUUAGAAGGGACAUGAGGAUCACCCAUGUGCCAGAGCGCACGAAUUUUUUAC | 10.8 | 50.9 | – | –
UGUCGGAGCAGAGGAUAUUACAUGAGGAUCACCCAUGUAUGAACCAAUAGCUGGAAACAGGAAUGUAAGAAGGCUGCUCCGACA | 6.17 | 30.1 | – | –
AGCAGACGAGGAUAUAGAUUUAGAUACAUGAGGAUCACCCAUGUAUAGAUGUAUUUAGAUUUAGAAGGCGUCUGCU | 211 | 221 | – | –
UAGGUUUGUAGUUACAUCCCUACACAGGAUAUAGGUAGUUACAUGAGGAUCACCCAUGUUCGAACUUAGAAGGGUGGAUCGUUG | – | – | 48 | 10.3
GGUUGACAAAGUCAACCAAAUCGAACAUGAGGAUCACCCAUGUAGGAUAUGCUACUCAAAGAGUAGCAGAAGGACAUGUGCUUU | 40.7 | 227 | – | –
UGCAGACGAGGAUAUAGAUUUAAGUACAUGAGGAUCACCCAUGUGCAUAUGUAUUUAGAUUUAGAAGGCGUCUGCU | 415 | 383 | – | –
CGGAAUUGUACAGGAUAUGAGGGUACCUGAGCCUCAGAAGGGUAGACCGACAUGAGGAUCACCCAUGUAUGCGGAUAACGUCCG | – | – | 1180 | 592
AACAAUCUAUCUGAGGAUAUCAUGAAAAAAACAUGAGGAUCACCCAUGUGCAGGAAAACUGCAUAUGAGAAGGCAGAUAGAUUGG | – | – | 618 | 31.6
UAGUUAUUCACAGGAUAUCGCCUCUUAUUACAUGAGGAUCACCCAUGUUUAGUUAGUUACAUGUUCGAGAAGGGUGUAGUUGUU | 554 | 819 | – | –
GGGACUCUAAAUGGGCUGUCGACAUAGGAUAUGAUGUGCGACAUGAGGAUCACCCAUGUAACGAAUUAGAAGGGUGUAGGCAUG | – | – | 574 | 173
UCAUUAGCGGGCGGGUCGGUUGGACAUGAGGAUCACCCAUGUAGAAGGACCGGUGGACUCCGGCGGUAGGAUAUACAUUUGGUG | 22 | 30.7 | – | –
AAUAAACUCACAGGAUAUAGCCGAGGUCGCGUGAACUUACAGGCGACGAGGCUAGAAGGGUGACCACAUGAGGAUCACCCAUGU | – | – | 985 | 106
AGAUCGAGUGUGAGGAUAUUGACCGGACGACCCAUCGAGAAGGCACAUGAGGAUCACCCAUGUGAUUCGGCUCA | 17.7 | 26.4 | – | –
UGUUGGAGCGAGAAGGGACGAUGGGAAGCUGUAGGCUGGCACUGUAGACAUGAGGAUCACCCAUGUCAGGAUAUUGCCGAACUA | 5.83 | 7.71 | – | –
UAACCUCGCGUCAGGAUAUGUGAGGACUGUGACGCACAGAAGGGACAUGAGGAUCACCCAUGUGAAAGAAAUAA | 26.8 | 82.5 | – | –
UGCAUGCUAGGAUAUACGGGACAUUAGGGUUCGUUGUGUGGACAUGAGGAUCACCCAUGUAGAAGGAGCGUGCU | 85.6 | 243 | – | –
GUCCGUAGACAGAAGGUGACAUGAGGAUCACCCAUGUUAGUUGAGGUAUCAGCGAUCUGCGUGAUUGAGGAUAUGUCUACGGGC | 7.9 | 8.22 | – | –
CAGGUAGACUGAGGAUAUACAAUAAAGACCUAGUCUAUCUAGGUCCCUACAUGAGGAUCACCCAUGUAGAAGGCAGUCUGCCUG | 15.9 | 20.5 | – | –
UAUAUAUAGUAAGGAUAUGUAUUAAUUUUAUGAACAGAAGGUACUGACAUGAGGAUCACCCAUGUUUUAGUGUGGGCAUGUAGA | 85.5 | 122 | – | –
AUCAGCUCGUCAGGAUAUACGUCCUGGUAAGAUCACAUGAGGAUCACCCAUGUAGAAGGGACGAGCUGAUAAGCACGAAAGUGC | 18.6 | 81.6 | – | –
AAUAAACUCACAGGAUAUAGCAGAGGUCGCGCGAACUUACAGGCGACUAUGCUAGAAGGGUGACCACAUGAGGAUCACCCAUGU | – | – | 944 | 162
UUGGGACAUGAGGAUCACCCAUGUAAGGAUAUUGGCGCGCCGGCUCUGUCUGUUCCGCCGAGAAGGUACACGUU | 104 | 173 | – | –
GCACGGUAUGUAGGAUAUGCAUAGCAUUGCUAUGCAGAAGGACAUGAGGAUCACCCAUGUAUGUAUUCCAUAUAUUUCCCGUGC | 5.55 | 5.87 | – | –
GCGACGAUCGAGAAGGCCACUACAUGAGGAUCACCCAUGUCGUGGUGUAUUGGAGGAUAUCGAUCAGCGUCUUAUGAGGACAUG | 5.13 | 7.68 | – | –
GCAGCACAGAUUUACAUGAGGAUCACCCAUGUCUAUUAAGAUGAGGAUAUGCAUCGAAUGAAGUUGCAGAAGGCAUUGUGCUGC | – | – | 6.77 | 5.78
CAGUACUGAGGAUAUACAUGAGGAUCACCCAUGUGCUUCAGCUAGGAUACUAGCAUUAGUAGAAGGCAGUACUG | 10.9 | 64.1 | – | –
CCCGCGAUGUCAGGAUAUAGUCGGAGGUGCAGACUAGAAGGGACAUGAGGAUCACCCAUGUGCGUGAAAAUUUGAAACCCAGGU | 46.5 | 164 | – | –

Sequence | apparent Kd [1] [nM] | apparent Kd [2] [nM] | apparent Kd [3] [nM] | apparent Kd [4] [nM]
CGAGAUCUUGAGAAGGCAUAAUAUAUAAUACCACAUGUUUACAUGAGGAUCACCCAUGUUUCCAAUGAGGAUAUCAGGAUUUCG | 19.6 | 14.8 | – | –
GUUUUUCCUCAUGUACAUGAGGAACAUGAGGAUCACCCAUGUAGAAGGAAUUUUUUUAAGUUUAGUUAGGAUAUACAUAUAUUU | 72.9 | 64.5 | – | –
CAGAAGUCAGGAUAUCCUGCUCGUCACUUGCGUGAUGAGUAGGAGAAGGGACAUGAGGAUCACCCAUGUAAAGG | 144 | 411 | – | –
CUGUGACGGAUCCAGAAUUACAACAUGAGGAUCACCCAUGUACAGGAUAUCGGGUUGAUAGGCGCCGAGAAGGGUAUGAUCACG | 137 | 121 | – | –
GUACGUGGACAGAAGGCGACAUGAGGAUCACCCAUGUUGGCUCGGGUACGAGCAAUCCGCGUGAUUGAGGAUAUGUCUGCGGGC | 6.25 | 9.93 | – | –
UUAUUUAUGUAAGGAUAUCGAUGAUAUACACAUCCGACAUGAGGAUCACCCAUGUUUUAUUUUGUCGAGAAGGUACAUUGUCGG | – | – | 56.2 | 47
AUAUAUAUAGGAUAUACAUGAGGAUCACCCAUGUGCUUCAGCUAGGAGACUAGCAUUGGUAGAAGGAUAUAUAU | 16.1 | 26.1 | – | –
AGAAAACAUGAGGAUCACCCAUGUGAGGAUAUCGAUGUCCAGGGCCUGGUGCGGGACUCGAGAAGGCACUGGGA | 59.9 | 86.9 | – | –
UUGUUAUGUGUAGGAUAUGCAUAUUAUUAUUAUGCAGAAGGACAUGAGGAUCACCCAUGUAUAUUAUUAUUAUAUAUUAUAUAU | 28.7 | 37 | – | –
AUGGCUAAUGAGAAGGUGUAUAUAAAUUAUAUACAAGGAUAUCGGUCAAGCAUGAAAACAUGAGGAUCACCCAUGUAAAGCCAU | – | – | 9.37 | 7.57
AUUAUUUAGUAGAAGGACGACUAUUAAUAUUUCGUAGGAUAUACUAUUUACAUGAGGAUCACCCAUGUUUAAAUGGAACAAUGU | 11.2 | 14 | – | –
UGACCCAUGACAUGAGAUGACAUGAGGAUCACCCAUGUUUACAAGGAUAUGUUGAUGAAACAUCAACAGAAGGUGUAAUGGGAU | 53.7 | 385 | – | –
CAGCCCUGAGGAUAUCCCUACUUGUACAUGAGGAUCACCCAUGUUCUCCUCUGGGCUUUGGGAGAAGGCAGGUCUC | 15 | 17.7 | – | –
CUUUUGUGAGGAUAUUGGUAGUAAAUGAAUAAAAUUAUUACCGAGAAGGUACAUGAGGAUCACCCAUGUUCCUC | 19.4 | 27.9 | – | –
GAUACACAUGAGGAUCACCCAUGUGAGGAUAUGAUACUAUGUACUUCGGUACAUAGUAUCAGAAGGCACAUUGA | 47.6 | 76.8 | – | –
GAGGAACAUGAGGAUCACCCAUGUGAGGAUAUGCAUAGUGAGGUAGUAGAAGUUGAAUGCAGAAGGUACACUGA | 42.2 | 32.2 | – | –
GCUGACGAUGUAGGAUAUCUCGACGAUAAGUCGAGAGAAGGACAUGAGGAUCACCCAUGUAAACUCGCGUCAGCGAGGAAACUC | 17.9 | 20.1 | – | –
AAAAAAAAAGUGCAGGAUAUCCUCAUGGCUACAUGAGGAUCACCCAUGUGAAGAAAAGCACAUGAGGAGAAGGGCACAAAAAAAAA | – | – | 23.4 | 12.3
CUCUUGUAAGGAUAUGCUGCUCGUCACGAAAGUGAUGAGUAGCAGAAGGUACAUGAGGAUCACCCAUGUAAAUA | 111 | 34.9 | – | –
UGGUAACAUGAGGAUCACCCAUGUCAGGAUAUCAGUAAGAAUAGAUUAGAUUAGAAUAUGAGAAGGGACUAUAU | 37.3 | 31.6 | – | –
AAACAUGUCCGAGGAUAUCUGGAAACAUUUUCAAGAGAAGGCGGACAUGAGGAUCACCCAUGUCUCUCCUCAUCAAAUCCAAUU | 8.37 | 51.1 | – | –
CUCAUGUGAGGAUAUAGUGCGUCUUCUAUUAUUAUUGAGUACUAGAAGGCACAUGAGGAUCACCCAUGUAGCAC | 53.4 | 54.3 | – | –
CAUGUCCUCACAGGAUAUGCUGGACUUUGUCCAGCAGAAGGGUGUUAACAUGAGGAUCACCCAUGUGGACAUGAUAUAUUUAAG | – | – | 757 | 66.2
GCAGCGUAUGUAGGAUAUCGGUCAGUCUCUGAUCGAGAAGGACAUGAGGAUCACCCAUGUAAAUUACCGACUUUGUCGGGCUGC | 7.14 | 9.62 | – | –
CGCGAACAGUUUAACAUGAGGAUCACCCAUGUGGACUCAUGGUAGGAUAUCGGGAAGGAGGAAACCGAGAAGGGCUGGUGAGCC | – | – | 583 | 419
GAUCCACAUGAGGAUCACCCAUGUGAGGAUAUGAUACUAUGUACUUCGGUACAUAGUAUCAGAAGGCAUAUUGA | 44 | 75.7 | – | –
UUAUACUGAGAGAAGGUUCAAACUACAUAUUGCAUACAUGAGGAUCACCCAUGUUGGUGAAUAAGAAAGGAUAUUUUACUAUAU | 44 | 32.4 | – | –
